Series [1] deals with Plasmodium falciparum. As to the kind of experiment: Antiplasmodial activity against chloroquine-sensitive Plasmodium falciparum D10 infected in erythrocytes after 48 hrs by giemsa staining based assay. It is filed as functional, cell-based. The note with it: D10, 48 h.
The test system of another series is CHO. As to the kind of experiment: Cytotoxicity against CHO cells. In kind it is cell-based. Particulars: Cricetulus griseus.
For series [2], the system named is Plasmodium falciparum. The series is described as follows: Antiplasmodial activity against chloroquine-resistant Plasmodium falciparum K1 by [3H]hypoxanthine incorporation assay. In kind it is functional. Summed up:
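Multidrug-resistant K1 strain of P. falciparum tested in vitro with a modified [3H]hypoxanthine incorporation assay. IC50 determined. Chloroquine and artesunate served as reference drugs in every experiment.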

Series [3] is described as follows: Selectivity index, ratio of IC50 for CHO cells to IC50 for chloroquine-sensitive Plasmodium falciparum NF54. In kind it is toxicity. Particulars: hamster, read-out: Ratio IC50. Summed up: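 IC50 against Chinese hamster ovary cells (cytotoxicity) was divided by IC50 against P. falciparum NF54. NF54 IC50 came from the lactate dehydrogenase assay, with chloroquine and artesunate as references.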

The test system of series [4] is Plasmodium falciparum. As to the kind of experiment: Potency index, ratio of fusidic acid IC50 to compound IC50 for chloroquine-sensitive Plasmodium falciparum NF54. In kind it is functional. In short, it runs like this: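 Chloroquine-sensitive P. falciparum NF54 was tested with the lactate dehydrogenase assay, using chloroquine and artesunate as reference drugs. The index is fusidic acid's IC50 divided by the compound's IC50, both against NF54.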

The nature of series [5]: Stability of the compound assessed as Plasmodium falciparum NF54 esterase-mediated fusidic acid release at 0.5 uM up to 48 hrs by LC-MS/MS analysis. It is filed as ADME. Particulars: plasmodium falciparum nf54, isolated protein.
For series [6], the system named is Plasmodium falciparum. The series is described as follows: Potency index, ratio of fusidic acid IC50 to compound IC50 for chloroquine-resistant Plasmodium falciparum K1. In kind it is functional.
The subject of series [7] is Plasmodium falciparum. As to the kind of experiment: Antiplasmodial activity against chloroquine-sensitive Plasmodium falciparum NF54 by LDH assay. It is filed as functional. Summed up:
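In vitro test on the chloroquine-sensitive NF54 strain of P. falciparum, read out by the lactate dehydrogenase assay. Reported as IC50. Chloroquine and artesunate were included as reference drugs in all experiments.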

The values below come from ChEMBL document CHEMBL4041542, “Synthesis and biological characterisation of ester and amide derivatives of fusidic acid as antiplasmodial agents” (Bioorg Med Chem Lett, 2017).

As usually defined, the IC50 is the midpoint of a concentration-inhibition curve. A low value points to greater potency.

For the compound `CC(=O)O[C@H]1C[C@@]2(C)[C@@H](C[C@@H](O)[C@H]3[C@@]4(C)CC[C@@H](O)[C@@H](C)[C@@H]4CC[C@@]32C)/C1=C(\CCC=C(C)C)C(=O)O` [FUSIDIC ACID], the IC50 in the series on Plasmodium falciparum [1] was 50000 nM; with CHO, over 194000 nM; in the series on Plasmodium falciparum [2], 19000 nM. Also, the selectivity ratio in series [3] is over 3.
Turning to `CCOC(=O)/C(CCC=C(C)C)=C1\[C@@H](OC(C)=O)C[C@@]2(C)[C@H]1C[C@@H](O)[C@H]1[C@@]3(C)CC[C@@H](O)[C@@H](C)[C@@H]3CC[C@@]12C`, the “Ratio IC50” value in the series on Plasmodium falciparum [4] was 4 - 49; in the series with Plasmodium falciparum [6], 5 - 17. Besides, the Stability result in series [5] is reported as “Stable”. The results for the IC50 with CHO, with Plasmodium falciparum [2] and in the series on Plasmodium falciparum [7] were 65500 nM, 2200 nM and 3400 nM, respectively. Further, the selectivity ratio in series [3] is 19.
Regarding `CC(=O)O[C@H]1C[C@@]2(C)[C@@H](C[C@@H](O)[C@H]3[C@@]4(C)CC[C@@H](O)[C@@H](C)[C@@H]4CC[C@@]32C)/C1=C(\CCC=C(C)C)C(=O)Oc1cc(C)ccc1C`, the “Ratio IC50” value in the series with Plasmodium falciparum [4] is 4 - 49; with Plasmodium falciparum [6], 5 - 17. Moreover, the IC50 stood at 103000 nM in the series on CHO, 1400 nM in the series on Plasmodium falciparum [2] and 3000 nM with Plasmodium falciparum [7]. Further, the selectivity ratio in series [3] amounted to 34.
`CC(=O)O[C@H]1C[C@@]2(C)[C@@H](C[C@@H](O)[C@H]3[C@@]4(C)CC[C@@H](O)[C@@H](C)[C@@H]4CC[C@@]32C)/C1=C(\CCC=C(C)C)C(=O)Oc1ccc(C)cc1C`: the results for the “Ratio IC50” value with Plasmodium falciparum [4] and with Plasmodium falciparum [6] were 4 - 49 and 5 - 17, respectively. Also, the IC50 with CHO is 98900 nM; in the series with Plasmodium falciparum [2], 1400 nM; in the series on Plasmodium falciparum [7], 2400 nM. Moreover, the selectivity ratio in series [3] stood at 41.
`COc1cccc(OC(=O)/C(CCC=C(C)C)=C2\[C@@H](OC(C)=O)C[C@@]3(C)[C@H]2C[C@@H](O)[C@H]2[C@@]4(C)CC[C@@H](O)[C@@H](C)[C@@H]4CC[C@@]23C)c1`: the “Ratio IC50” value in the series on Plasmodium falciparum [4] was 4 - 49; with Plasmodium falciparum [6], 5 - 17. Further, the IC50 with CHO turned out to be 86400 nM; in the series with Plasmodium falciparum [2], 1300 nM; in the series with Plasmodium falciparum [7] it was 1800 nM. Further, in series [3], the selectivity ratio came out at 48.
`CC(=O)O[C@H]1C[C@@]2(C)[C@@H](C[C@@H](O)[C@H]3[C@@]4(C)CC[C@@H](O)[C@@H](C)[C@@H]4CC[C@@]32C)/C1=C(\CCC=C(C)C)C(=O)Oc1ccc(Cl)cc1`: the “Ratio IC50” value in the series with Plasmodium falciparum [4] was 20 - 28; in the series with Plasmodium falciparum [6], 12 - 14. The IC50 with CHO was 71600 nM; in the series on Plasmodium falciparum [2], 1400 nM; with Plasmodium falciparum [7], 2300 nM. Moreover, in series [3], the selectivity ratio is 31.
For `CC(=O)O[C@H]1C[C@@]2(C)[C@@H](C[C@@H](O)[C@H]3[C@@]4(C)CC[C@@H](O)[C@@H](C)[C@@H]4CC[C@@]32C)/C1=C(\CCC=C(C)C)C(=O)Oc1cc(Cl)cc(Cl)c1`, the “Ratio IC50” value was 4 - 49 in the series with Plasmodium falciparum [4] and 5 - 17 in the series with Plasmodium falciparum [6]. Moreover, the IC50 in the series with CHO came to 81900 nM; with Plasmodium falciparum [2], 1100 nM; with Plasmodium falciparum [7] it was 2000 nM. The selectivity ratio in series [3] came to 41.
Take `CC(=O)O[C@H]1C[C@@]2(C)[C@@H](C[C@@H](O)[C@H]3[C@@]4(C)CC[C@@H](O)[C@@H](C)[C@@H]4CC[C@@]32C)/C1=C(\CCC=C(C)C)C(=O)Oc1cccc(Cl)c1`: the “Ratio IC50” value in the series on Plasmodium falciparum [4] was 4 - 49; in the series on Plasmodium falciparum [6], 5 - 17. In addition, the 50% inhibitory concentration (IC50) with CHO came to 87700 nM; in the series on Plasmodium falciparum [2], 1200 nM; with Plasmodium falciparum [7], 1400 nM. For the same compound, the selectivity ratio in series [3] was 63.
On to `CC(=O)O[C@H]1C[C@@]2(C)[C@@H](C[C@@H](O)[C@H]3[C@@]4(C)CC[C@@H](O)[C@@H](C)[C@@H]4CC[C@@]32C)/C1=C(\CCC=C(C)C)C(=O)Oc1ccc(Cl)c(Cl)c1`, for which the “Ratio IC50” value is 4 - 49 in the series with Plasmodium falciparum [4] and 5 - 17 with Plasmodium falciparum [6]. The IC50 is 95000 nM in the series with CHO, 2200 nM with Plasmodium falciparum [2] and 3600 nM with Plasmodium falciparum [7]. Further, the selectivity ratio in series [3] came to 26.
For `CC(=O)O[C@H]1C[C@@]2(C)[C@@H](C[C@@H](O)[C@H]3[C@@]4(C)CC[C@@H](O)[C@@H](C)[C@@H]4CC[C@@]32C)/C1=C(\CCC=C(C)C)C(=O)Oc1ccc(F)cc1`, the “Ratio IC50” value with Plasmodium falciparum [4] is given as 20 - 28; in the series on Plasmodium falciparum [6] it was 12 - 14. Further, the IC50 in the series on CHO turned out to be 79400 nM; in the series on Plasmodium falciparum [2], 1400 nM; in the series on Plasmodium falciparum [7], 2900 nM. Moreover, the selectivity ratio in series [3] stood at 27.
Regarding `CCCCCCCCCCCCCCNC(=O)/C(CCC=C(C)C)=C1\[C@@H](OC(C)=O)C[C@@]2(C)[C@H]1C[C@@H](O)[C@H]1[C@@]3(C)CC[C@@H](O)[C@@H](C)[C@@H]3CC[C@@]12C`, the “Ratio IC50” value with Plasmodium falciparum [4] is 4 - 49; with Plasmodium falciparum [6] it was 5 - 17. Besides, the IC50 is over 140000 nM with CHO, 4000 nM in the series on Plasmodium falciparum [2] and 13400 nM in the series on Plasmodium falciparum [7]. Further, the selectivity ratio in series [3] is over 10.
Consider `CC(=O)O[C@H]1C[C@@]2(C)[C@@H](C[C@@H](O)[C@H]3[C@@]4(C)CC[C@@H](O)[C@@H](C)[C@@H]4CC[C@@]32C)/C1=C(\CCC=C(C)C)C(=O)Oc1cccc(F)c1`, for which the “Ratio IC50” value in the series with Plasmodium falciparum [4] was 4 - 49; in the series on Plasmodium falciparum [6], 5 - 17. Also, the values for the IC50 with CHO, in the series on Plasmodium falciparum [2] and in the series on Plasmodium falciparum [7] were 89400 nM, 2000 nM and 2600 nM, respectively. In addition, the selectivity ratio in series [3] was 34.
For the compound `CC(=O)O[C@H]1C[C@@]2(C)[C@@H](C[C@@H](O)[C@H]3[C@@]4(C)CC[C@@H](O)[C@@H](C)[C@@H]4CC[C@@]32C)/C1=C(\CCC=C(C)C)C(=O)Nc1ccccc1`, the “Ratio IC50” value with Plasmodium falciparum [4] is on record as 4 - 49; with Plasmodium falciparum [6] it was 5 - 17. In addition, in series [5], the Stability result was “Stable”. Further, the IC50 in the series with CHO turned out to be 89200 nM; in the series on Plasmodium falciparum [2], 1400 nM; in the series with Plasmodium falciparum [7] it was 1200 nM. In addition, the selectivity ratio in series [3] was 74.
On to `CC(=O)O[C@H]1C[C@@]2(C)[C@@H](C[C@@H](O)[C@H]3[C@@]4(C)CC[C@@H](O)[C@@H](C)[C@@H]4CC[C@@]32C)/C1=C(\CCC=C(C)C)C(=O)Oc1ccccc1`, for which the “Ratio IC50” value is 20 - 28 with Plasmodium falciparum [4] and 12 - 14 in the series with Plasmodium falciparum [6]. Besides, the Stability result in series [5] is recorded as “Stable”. Moreover, the IC50 in the series on CHO is 99400 nM; with Plasmodium falciparum [2], 1400 nM; in the series on Plasmodium falciparum [7] it was 2400 nM. Besides, the selectivity ratio in series [3] stood at 41.
With `CCCCCCCCOC(=O)/C(CCC=C(C)C)=C1\[C@@H](OC(C)=O)C[C@@]2(C)[C@H]1C[C@@H](O)[C@H]1[C@@]3(C)CC[C@@H](O)[C@@H](C)[C@@H]3CC[C@@]12C`, the figures for the “Ratio IC50” value in the series on Plasmodium falciparum [4] and in the series on Plasmodium falciparum [6] were 4 - 49 and 5 - 17, respectively. Moreover, the IC50 in the series with CHO was found to be 92400 nM; with Plasmodium falciparum [2], 1600 nM; in the series with Plasmodium falciparum [7], 4600 nM. For the same compound, in series [3], the selectivity ratio turned out to be 20.
Turning to `CC(=O)O[C@H]1C[C@@]2(C)[C@@H](C[C@@H](O)[C@H]3[C@@]4(C)CC[C@@H](O)[C@@H](C)[C@@H]4CC[C@@]32C)/C1=C(\CCC=C(C)C)C(=O)Oc1ccc2ccccc2c1`, the results for the “Ratio IC50” value in the series with Plasmodium falciparum [4] and in the series on Plasmodium falciparum [6] were 4 - 49 and 5 - 17, respectively. Besides, the IC50 is over 155000 nM in the series with CHO, 1700 nM in the series with Plasmodium falciparum [2] and 3200 nM in the series with Plasmodium falciparum [7]. Also, the selectivity ratio in series [3] was over 48.
On to `CC(=O)O[C@H]1C[C@@]2(C)[C@@H](C[C@@H](O)[C@H]3[C@@]4(C)CC[C@@H](O)[C@@H](C)[C@@H]4CC[C@@]32C)/C1=C(\CCC=C(C)C)C(=O)Oc1ccc(Cl)cc1Cl`, for which the “Ratio IC50” value is 4 - 49 in the series with Plasmodium falciparum [4] and 5 - 17 in the series on Plasmodium falciparum [6]. The IC50 in the series on CHO worked out at 99700 nM; in the series with Plasmodium falciparum [2], 1700 nM; in the series on Plasmodium falciparum [7], 3500 nM. Besides, the selectivity ratio in series [3] was determined as 28.
